Rows were chosen to be rich in hits. Some 1.3% of all compounds tested hit in one or more screens of this group.
G6PDH counter: inhibits Leuconostoc G6PDH, flagging false hits in G6PDH-based assays; Purified L. mesenteroides G6PDH, diaphorase/resazurin coupled fluorescence, 45 min; 0.12% of 200,000 active; AID 1020; inhibition, % at 5 µM; in the data active = inhibition above about 50%
Diaph inh CS: counter-screen for diaphorase-based assays: diaphorase inhibitors and chemical oxidizers | diaphorase resazurin-to-resorufin fluorescence, NADH, 16 min; bacterial (C. kluyveri) enzyme, not human | inhibition, % at 20 µM | 0.69% of 190,000 active | AID 1217;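 active = primary screen inhibition at 20 µM above a set limit, cut at about 50% in these data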
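Benchmarks: positive control wells lacking NADH, neutral wells with DMSO only. System: bacterial diaphorase enzyme (C. kluyveri). Input: 0.14 U/mL diaphorase, enzyme working solution. Detection: resorufin fluorescence, excitation 544 nm, emission 590 nm. Times: 16-min room-temperature incubation before reading.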
HKDC1 inhibitor: inhibitors of human hexokinase HKDC1; Q2TB90; recombinant HKDC1, G6PDH/diaphorase resazurin coupled fluorescence; inhibition, % at 20 µM; 0.16% of 340,000 active;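 active = inhibition above about 35% when tested at 20 µM, limit read from the data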
Target sequence (Q2TB90 whole entry, looked up): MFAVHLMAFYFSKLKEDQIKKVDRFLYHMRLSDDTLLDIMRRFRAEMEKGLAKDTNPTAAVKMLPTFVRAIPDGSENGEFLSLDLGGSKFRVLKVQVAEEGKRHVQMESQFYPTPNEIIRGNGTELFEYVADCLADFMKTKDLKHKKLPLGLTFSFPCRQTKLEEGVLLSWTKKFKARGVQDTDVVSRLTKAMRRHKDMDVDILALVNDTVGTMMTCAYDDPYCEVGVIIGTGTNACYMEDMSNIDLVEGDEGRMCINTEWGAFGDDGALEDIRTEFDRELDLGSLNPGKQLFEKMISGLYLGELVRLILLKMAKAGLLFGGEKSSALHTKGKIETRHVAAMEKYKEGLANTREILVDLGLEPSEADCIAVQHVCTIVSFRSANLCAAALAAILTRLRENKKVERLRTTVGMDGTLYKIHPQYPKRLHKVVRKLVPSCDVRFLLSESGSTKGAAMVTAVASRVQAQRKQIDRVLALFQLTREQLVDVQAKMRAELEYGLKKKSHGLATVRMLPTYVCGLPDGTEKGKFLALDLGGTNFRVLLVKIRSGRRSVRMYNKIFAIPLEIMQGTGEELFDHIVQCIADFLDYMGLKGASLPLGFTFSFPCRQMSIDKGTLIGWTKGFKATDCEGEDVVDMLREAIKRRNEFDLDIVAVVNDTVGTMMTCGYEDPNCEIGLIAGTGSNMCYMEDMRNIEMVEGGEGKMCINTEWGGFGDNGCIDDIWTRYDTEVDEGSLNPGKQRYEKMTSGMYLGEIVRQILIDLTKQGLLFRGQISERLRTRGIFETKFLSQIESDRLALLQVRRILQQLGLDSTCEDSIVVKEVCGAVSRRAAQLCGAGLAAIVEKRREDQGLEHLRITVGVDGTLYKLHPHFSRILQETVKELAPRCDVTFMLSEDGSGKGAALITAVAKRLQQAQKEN
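Test system: recombinant HKDC1 (HK5) hexokinase enzyme, produced in-house / Doses: 20 µM test compound, 1% DMSO / Timing: 90 min, room temperature / Detection: G6PDH/diaphorase-coupled fluorescence, 1 mM NADP, 100 µM resazurin, 525/613 nm / Control set: DMSO wells with and without enzyme mix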
PfG6PD inh: PfG6PD (Plasmodium falciparum) enzyme inhibition. 0.78% of 350,000 active. inhibition, % at 20 µM. AID 504690. PfGluPho enzyme, NADPH resazurin-diaphorase fluorescence;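 active = inhibition reaching at least a set limit at 20 µM in the primary screen, cut at about 59% in these data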
PfGluPho conf: PfG6PD inhibition, single-dose confirmed; shares compounds with PfG6PD inh; recombinant PfGluPho, NADPH-diaphorase-resazurin fluorescence; inhibition, % at 20 µM; 34% of 2,400 active; AID 504753;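 active = inhibition of at least 50% at 20 µM in any single replicate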
Diaphorase 10uM: counter-screen for P. falciparum G6PD inhibitors: diaphorase inhibitors, oxidizers | shares compounds with PfG6PD inh | 39% of 820 active | diaphorase-coupled resazurin reduction, fluorescence, NADPH 10 uM | inhibition, % at 20 µM;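 active = average inhibition reaching 50% or more with the compound at 20 µM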;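 note: resorufin red fluorescence formed as diaphorase reduces resazurin using NADPH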
Diaphorase 30uM: inhibits diaphorase or oxidizes, flagging false PfG6PD hits; shares compounds with PfG6PD inh; AID 504863; Diaphorase/resazurin coupled assay, resorufin fluorescence, 30 uM NADPH; inhibition, % at 20 µM; 29% of 820 active;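 active = inhibition averaging 50% or more, tested at 20 µM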
Numbers stand for hits; - = inactive; . = no result shown; ! = not active in a repeat.

SMILES | G6PDH counter | Diaph inh CS | HKDC1 inhibitor | PfG6PD inh | PfGluPho conf | others
C[C@]12CC[C@@H]3c4ccc(O)cc4CC[C@H]3[C@@H]1CC[C@@H]2O | - | - | - | - | .
Cc1ccc(C)n1-c1ccc(N(C)C)cc1 | - | - | - | 63 | -
O=C(NCC(=O)N1CCN(c2ncccn2)CC1)c1ccc(F)cc1 | . | . | - | - | .
Cc1nc2ccc(NC3=NCCCCC3)cc2s1 | - | - | - | 64 | -
Cc1c2ccncc2cc2c1[nH]c1ccccc12 | . | . | - | 71.9 | -
CC(=O)Nc1c(Br)cc2c(c1Br)C(=O)c1ccccc1-2 | . | . | - | - | .
CCOC(=O)C1(Cc2cccc(OC)c2)CCCN(C(=O)c2cc(C)oc2C)C1 (configuration not stated) | . | . | - | - | .
CCOC(=O)C1=C(C)Nc2ncnn2C1c1ccc(N(C)C)cc1 (configuration not stated) | - | - | - | 60.9! | -
CCn1c(N)c(C(=O)NCC2CCCO2)sc1=S (configuration not stated) | - | - | - | 61 | -
O=C(COc1ccc(Cl)cc1Br)Nc1cccc(S(=O)(=O)N2CCCC2)c1 | . | . | - | - | .
COc1ccccc1N1CCN(/N=C/c2ccc(O)c(O)c2)CC1 | - | 70 | - | 59 | -
CCOC(=O)C1=C(C)Nc2nc(=S)[nH]n2C1c1ccc(Cl)cc1 (configuration not stated) | - | - | - | 60.6 | -
CN[C@H](C)C(=O)NC[C@H]1O[C@@H](n2cnc3c(N)ncnc32)[C@H](O)[C@@H]1O | . | . | - | - | .
Cc1ccc(N(C)S(=O)(=O)c2ccc(C)cc2)cc1 | - | - | - | - | .
Oc1cc2c(cc1O)C1c3ccc(O)c(O)c3OCC1(O)C2 (configuration not stated) | - | 78 | - | 113 | 106 | Diaphorase 10uM=74;Diaphorase 30uM=-
COc1ccccc1C(=O)Nc1cc(Cl)ccc1O | - | - | - | - | .
CCOC(=O)c1c(NC(=O)c2ccccc2Br)sc2c1CCc1ccccc1-2 | - | - | - | 64.3 | -
CC(NC(=O)c1ccco1)c1nc(-c2ccc(C(C)(C)C)cc2)no1 (configuration not stated) | . | . | - | 66 | -
Cc1ccccc1-c1ccc(C(=O)NCc2ccccc2)o1 | - | - | - | - | .
Cc1ccc(-n2nnnc2-c2ccccc2Br)cc1 | . | . | - | 62 | -
C[C@H](CO)N1C[C@H](C)[C@H](CN(C)S(=O)(=O)c2ccc(F)cc2)OCc2cnnn2CCCC1=O | . | . | . | - | .
CC(C)=CCOc1c2ccoc2cc2oc(=O)ccc12 | - | - | - | 72 | -
O=S(=O)(Nc1ccccc1N1CCOCC1)c1ccc(Cl)cc1 | . | . | - | 70.0 | -
COc1cc(Br)c(CN2C(=O)NC3(CCCCCC3)C2=O)cc1OC | . | . | - | - | .
CCC(=O)Nc1ccc2ccccc2c1 | - | - | - | - | .
SMILES | G6PDH counter | Diaph inh CS | HKDC1 inhibitor | PfG6PD inh | PfGluPho conf | others
O=C(Nc1ncc([N+](=O)[O-])s1)c1ccc2c(c1)OCO2 | . | . | - | 126 | 87 | Diaphorase 10uM=83;Diaphorase 30uM=78
CCNC(=O)c1sc(=S)n(CC)c1N | - | - | - | - | .
CN(C)S(=O)(=O)c1ccc(Cl)c(NC(=O)C2CCN(S(=O)(=O)c3cccs3)CC2)c1 | . | . | - | 60.5 | -
CCOc1ccccc1-n1c(=S)sc2c(=O)n(-c3ccc(F)cc3)c(SCC(=O)O)nc21 | . | . | - | 69 | -
CC(Nc1cccc2ccccc12)C(=O)N/N=C/c1ccc([N+](=O)[O-])cc1 (configuration not stated) | - | - | - | - | .
COCC#Cc1ccc2c(c1)O[C@@H](CN(C)C(=O)Nc1ccc(OC)cc1)[C@H](C)CN([C@H](C)CO)S2(=O)=O | . | . | . | - | .
CCOC(=O)C1CCCN(C(=O)c2cccc(S(=O)(=O)N(Cc3ccccc3)c3ccccc3OC)c2)C1 (configuration not stated) | . | . | - | - | .
O=S(=O)(Nc1ccc2oc(-c3ccccc3)nc2c1)c1ccccc1 | - | - | - | 88.0 | -
CCc1ccc(C2CC(=O)N3CN(c4ccccc4)CSC3=C2C#N)cc1 (configuration not stated) | - | 55 | - | 78 | -
C#CCOCCOCCOCCNc1nc(N2CCN(C(=O)CCCCCCCCCCNC(=O)[C@H]([C@@H](C)CC)n3cc(CCCCCN)nn3)CC2)nc(N2CCN(C(=O)CCCCCCCCCCNC(=O)[C@@H]([C@H](C)O)n3cc(C)nn3)CC2)n1 | . | . | - | - | .
Oc1ccc(-c2cn3c(n2)SCC3)cc1 | - | - | - | - | .
O=C(Cc1ccccc1)Nc1ccc2c(c1)OC1(CCCC1)O2 | . | . | - | - | .
CCOC(=O)c1c(C2COc3ccccc3O2)csc1NC(=O)c1ccco1 (configuration not stated) | - | - | - | 84.1 | 54.2 | Diaphorase 10uM=-;Diaphorase 30uM=-
Cc1cccc(Cn2cnc3c(sc4nc(C)cc(C)c43)c2=O)c1 | . | . | - | - | .
C=CCc1c(C)nc(C)nc1N/N=C/c1ccccc1O | - | - | - | 68.5 | -
C/C(Cn1nnc([N+](=O)[O-])n1)=N\NC(=O)c1ccc(O)cc1 | . | . | - | 71.4 | 53.5 | Diaphorase 10uM=-;Diaphorase 30uM=-
C[C@H]1C=C(C(=O)N2CCOCC2)O[C@@H](OCc2ccc(CO)cc2)C1 | - | - | - | - | .
CCOC(=O)c1cnc2ccc(C)cc2c1Sc1ccccc1C(=O)OC | - | - | - | 104 | 48 | Diaphorase 10uM=-;Diaphorase 30uM=-
CCOC(=O)C1=C(C)Nc2nc(SCC)nn2C1c1ccc(OC)cc1 (configuration not stated) | - | - | - | - | .
COc1ccc(C(=O)Nc2nnc(S(=O)(=O)N3CCCCCC3)s2)cc1OC | . | . | - | - | .
CCOc1ccc(Cl)cc1/C=N/NC(N)=O | - | - | - | 79 | 53 | Diaphorase 10uM=-;Diaphorase 30uM=-
COc1ccc(C(c2nnnn2C(C)C)N2CCN(C(=O)c3ccco3)CC2)cc1 (configuration not stated) | . | . | - | - | .
CCCCn1c(N)c(N(C(=O)CSc2nnc(C)n2-c2ccccc2)C2CCCC2)c(=O)[nH]c1=O | . | . | - | - | .
Nc1c(C(=O)Nc2ccc(Br)cc2)sc2nc(N3CCOCC3)c3c(c12)CCCC3 | . | . | . | - | .
Cc1nn(-c2ccccc2)c(Cl)c1/C=N/Nc1nc2ccccc2n1C | - | - | - | 101.5 | 46.9 | Diaphorase 10uM=-;Diaphorase 30uM=-
CC(C)(C)Cc1c(-c2ccccc2)nc2ccc(Br)cn12 | . | . | . | - | .
Cc1cc(C)n(C(=O)c2cc([N+](=O)[O-])cc([N+](=O)[O-])c2)n1 | . | . | - | - | .

Compound activity: PubChem BioAssay, Sanford-Burnham Center for Chemical Genomics
